Results collected from several papers.
Lines come from different studies, so protocols differ.
Target: Mitogen-activated protein kinase 13 (MAPK13, Homo sapiens, UniProt O15264)
Sequence (O15264 1-365, as in one of the studies): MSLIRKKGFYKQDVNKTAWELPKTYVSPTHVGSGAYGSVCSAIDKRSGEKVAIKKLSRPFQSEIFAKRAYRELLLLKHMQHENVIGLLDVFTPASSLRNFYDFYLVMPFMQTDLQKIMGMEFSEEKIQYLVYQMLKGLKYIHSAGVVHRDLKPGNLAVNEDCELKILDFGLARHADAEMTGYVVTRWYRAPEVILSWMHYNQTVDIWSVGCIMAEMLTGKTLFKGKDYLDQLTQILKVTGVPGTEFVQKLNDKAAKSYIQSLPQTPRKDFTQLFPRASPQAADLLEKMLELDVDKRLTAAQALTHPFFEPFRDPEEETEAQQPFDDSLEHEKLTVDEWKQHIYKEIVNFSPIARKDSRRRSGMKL

| Compound | read-out | method | concentration | remaining binding [%] |
| --- | --- | --- | --- | --- |
| O=C(NCCCN1CCOCC1)c1ccc(Nc2nccc(-c3cc4ccccc4s3)n2)cc1 | binding | competition with immobilised ligand | 1 µM | 100 |
| F[C@@H]1CCN(c2nccc(-c3cnn4ncccc34)n2)C1 | binding | – | 1 µM | 67 |
| FC(F)(F)Oc1cccc(-c2cnc3ccc(-c4ccncc4)nn23)c1 | cell-free assay | competition with immobilised ligand | 5 µM | 97 |
| c1cnn2ncc(-c3ccnc(N4CCC45COC5)n3)c2c1 | binding | – | 1 µM | 78 |
| O=C(NCCCN1CCOCC1)c1ccc(Nc2ncc(Cl)c(-c3ccc(Cl)s3)n2)cc1 | binding | competition with immobilised ligand | 1 µM | 100 |
| O=C(Nc1cnc(Oc2ccc(F)cc2)nc1)N1CCc2ncccc2[C@@H]1c1ccc(F)cc1 | cell-free assay | competition with immobilised ligand | 1 µM | 100 |
| O=C(NCC1CCOCC1)c1n[nH]cc1NC(=O)c1c(F)cccc1F | binding | competition with immobilised ligand | 1 µM | 100 |
| C=CC(=O)N1CCC(C(=O)NCC(=O)N2CCN(c3nc(-c4cnc(N)nc4C(F)F)nc(N4CCOCC4)n3)CC2)CC1 | binding | competition with immobilised ligand | 1 µM | 99 |
| C[C@@H]1CCN(c2nccc(-c3cnn4ncccc34)n2)C1 | binding | – | 1 µM | 93 |
| COc1cnc(Nc2cccc(S(N)(=O)=O)c2)nc1N1CCN(c2ccccc2)CC1 | binding | competition with immobilised ligand | 1 µM | 100 |
| CN(C)c1nccc(-c2cnn3ncccc23)n1 | binding | – | 1 µM | 100 |
| O=C(c1ccc(Nc2ncc(Cl)c(-c3cc4ccccc4s3)n2)cc1)N1CCC(N2CCCC2)CC1 | binding | competition with immobilised ligand | 1 µM | 100 |
| NS(=O)(=O)c1cc(NC(=O)C2(c3ccccc3Cl)CC2)ccc1Oc1cccc(Cl)c1 | cell-free assay | competition with immobilised ligand | 1 µM | 88 |
| N[C@H]1CCN(c2nccc(-c3cnn4ncccc34)n2)C1 | binding | – | 1 µM | 84 |
| CN([C@@H]1CCc2c(CC(=O)O)c3cc(S(C)(=O)=O)ccc3n2C1)S(=O)(=O)c1ccc(F)cc1 | cell-free assay | competition with immobilised ligand | 1 µM | 68 |
| CN(CCCC(F)(F)F)c1nccc(-c2cnn3ncccc23)n1 | binding | – | 1 µM | 100 |
| CN1CCN(c2cnc3c(C4CCN(C(=O)c5ccc(OC(F)(F)F)cc5N)CC4)ncnc3c2)CC1 | cell-free assay | competition with immobilised ligand | 1 µM | 100 |
| CNC(=O)[C@@H]1CC[C@@H](n2c(-c3ccc4cnccc4c3)nc3ccc(C(=O)NCc4cccc(C(N)=O)c4)cc32)C1 | binding | competition with immobilised ligand | 1 µM | 100 |
| O=C(O)[C@H]1[C@H](Cn2nnc3ccccc3c2=O)CC[C@@H]1C(=O)c1ccc(OCCC2CCOCC2)cc1 | cell-free assay | competition with immobilised ligand | 1 µM | 97 |
| Nc1ncc2c(n1)-c1c([nH]c3ccc(C#CC4CC4)cc13)CCCC2 | binding | competition with immobilised ligand | 1 µM | 100 |
| CC1CCCN1c1nccc(-c2cnn3ncccc23)n1 (stereo not shown) | binding | – | 1 µM | 100 |
| CS(=O)(=O)NCC[C@H](NC(=O)c1cncc2c1cnn2-c1ccc(F)cc1)c1ccnc(S(C)(=O)=O)c1 | cell-free assay | competition with immobilised ligand | 1 µM | 100 |
